Test results: ChEMBL document CHEMBL1127752, “Synthesis and antitumor activity of novel mitomycin derivatives containing functional groups at the C-6-methyl position” (J Med Chem, 1994)

What was measured:
Mus musculus [1] = assay: Effective dose that gave 50% inhibition of tumor growth was calculated towards sarcoma 180 cells which were inoculated subcutaneously to the axillary region of ddY mice; assay type: functional; details: Mus musculus, 180, sc
In short: (§1)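 Sarcoma 180 cells implanted sc in the axillary region of ddY mice on day 0; compounds given iv on day 1. Tumor volume compared treated versus control (T/C). 50% growth-inhibitory dose calculated from the dose-response curve; optimal dose also recorded.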

Mus musculus [2] = assay: In vivo antitumor activity against lymphatic leukemia P388 cells resistant to mitomycin C (MMC) was measured as maximal increase in life span of the treated mice at optimal dose of 25 mg/kg; assay type: functional
HeLa = assay: In vitro anticellular activity tested against HeLa S3 cells; assay type: functional, cell-based; details: Homo sapiens
In short: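 HeLa S3 cells seeded on day 0, then exposed to drug for 1 h on day 1; anticellular activity determined by a previously described method.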

Mus musculus [3] = assay: In vivo antitumor activity against lymphatic leukemia P388 cells sensitive to mitomycin C (MMC) was measured as maximal increase in life span of the treated mice at optimal dose of 50 mg/kg; assay type: functional
CCRF S-180 [4] = assay: Optimal dose towards sarcoma 180 cells, inoculated subcutaneously to the axillary region of ddY mice; assay type: functional, Mus musculus; in short: as §1
Mus musculus [5] = assay: In vivo antitumor activity against lymphatic leukemia P388 cells resistant to mitomycin C (MMC) was measured as maximal increase in life span of the treated mice at optimal dose of 46 mg/kg; assay type: functional
Mus musculus [6] = assay: In vivo antitumor activity against lymphatic leukemia P388 cells sensitive to mitomycin C (MMC) was measured as maximal increase in life span of the treated mice at optimal dose of 13 mg/kg; assay type: functional
Mus musculus [7] = assay: In vivo antitumor activity against lymphatic leukemia P388 cells resistant to mitomycin C (MMC) was measured as maximal increase in life span of the treated mice at optimal dose of 13 mg/kg; assay type: functional
Mus musculus [8] = assay: In vivo antitumor activity against lymphatic leukemia P388 cells sensitive to mitomycin C (MMC) was measured as maximal increase in life span of the treated mice at optimal dose of 3.1 mg/kg; assay type: functional
Mus musculus [9] = assay: In vivo antitumor activity against lymphatic leukemia P388 cells resistant to mitomycin C (MMC) was measured as maximal increase in life span of the treated mice at optimal dose of 3.1 mg/kg; assay type: functional
Mus musculus [10] = assay: In vivo antitumor activity against lymphatic leukemia P388 cells resistant to mitomycin C (MMC) was measured as maximal increase in life span of the treated mice at optimal dose of 1.6 mg/kg; assay type: functional
CCRF S-180 [11] = assay: Tumor volume of sarcoma 180 cells which were inoculated […] to the axillary region of ddY mice, after treatment; assay type: functional, Mus musculus
Mus musculus [12] = assay: In vivo antitumor activity against lymphatic leukemia P388 cells resistant to mitomycin C (MMC) was measured as maximal increase in life span of the treated mice at optimal dose of 50 mg/kg; assay type: functional
Mus musculus [13] = assay: In vivo antitumor activity against lymphatic leukemia P388 cells sensitive to mitomycin C (MMC) was measured as maximal increase in life span of the treated mice at optimal dose of 0.78 mg/kg; assay type: functional

SMILES	IC50 (HeLa)	other results
CO[C@@]12[C@H](COC(N)=O)C3=C(C(=O)C(CSC(C)C)=C(N)C3=O)N1C[C@@H]1N[C@@H]12	5400 nM	ED50 (Mus musculus [1]): 8.4 mg/kg; ILS at 25 mg/kg (Mus musculus [2]): 30%; ILS at 50 mg/kg (Mus musculus [3]): 58%; OD (CCRF S-180 [4]): 25 mg/kg
CO[C@@]12[C@H](COC(N)=O)C3=C(C(=O)C(CSc4ccccc4O)=C(N)C3=O)N1C[C@@H]1N[C@@H]12	2200 nM	ED50 (Mus musculus [1]): 22 mg/kg; ILS at 46 mg/kg (Mus musculus [5]): > 67%; OD (CCRF S-180 [4]): 46 mg/kg
CO[C@@]12[C@H](COC(N)=O)C3=C(C(=O)C(CSCCO)=C(N)C3=O)N1C[C@@H]1N[C@@H]12	> 100000 nM	
CO[C@@]12[C@H](COC(N)=O)C3=C(C(=O)C(CSc4nc5ccccc5o4)=C(N)C3=O)N1C[C@@H]1N[C@@H]12	5100 nM	
CO[C@@]12[C@H](COC(N)=O)C3=C(C(=O)C(CSC4OC(COC(C)=O)C(OC(C)=O)C(OC(C)=O)C4OC(C)=O)=C(N)C3=O)N1C[C@@H]1N[C@@H]12 (some centres undefined)	1100 nM	ED50 (Mus musculus [1]): 24 mg/kg; ILS at 13 mg/kg (Mus musculus [6]): 58%; OD (CCRF S-180 [4]): 25 mg/kg; ILS at 13 mg/kg (Mus musculus [7]): > 143%
CO[C@@]12[C@H](COC(N)=O)C3=C(C(=O)C(CSc4ncccc4O)=C(N)C3=O)N1C[C@@H]1N[C@@H]12	190 nM	ED50 (Mus musculus [1]): 3.7 mg/kg; ILS at 3.1 mg/kg (Mus musculus [8]): 49%; ILS at 3.1 mg/kg (Mus musculus [9]): 26%; OD (CCRF S-180 [4]): 6.3 mg/kg
CO[C@@]12[C@H](COC(N)=O)C3=C(C(=O)C(CSc4ccccc4C(C)C)=C(N)C3=O)N1C[C@@H]1N[C@@H]12	27000 nM	
CO[C@@]12[C@H](COC(N)=O)C3=C(C(=O)C(CSCC4CC4)=C(N)C3=O)N1C[C@@H]1N[C@@H]12	1100 nM	ED50 (Mus musculus [1]): 13 mg/kg; ILS at 1.6 mg/kg (Mus musculus [10]): > 115%; ILS at 13 mg/kg (Mus musculus [6]): 43%; OD (CCRF S-180 [4]): 25 mg/kg
CO[C@@]12[C@H](COC(N)=O)C3=C(C(=O)C(CSCC(O)CO)=C(N)C3=O)N1C[C@@H]1N[C@@H]12 (some centres undefined)	> 100000 nM	
CO[C@@]12[C@H](COC(N)=O)C3=C(C(=O)C(CO)=C(N)C3=O)N1C[C@@H]1N[C@@H]12	> 29000 nM	
CO[C@@]12[C@H](COC(N)=O)C3=C(C(=O)C4=C(Nc5ccccc5SC4)C3=O)N1C[C@@H]1N[C@@H]12	310 nM	ED50 (Mus musculus [1]): 35 mg/kg; ILS at 25 mg/kg (Mus musculus [2]): 48%; ILS at 13 mg/kg (Mus musculus [6]): 36%; OD (CCRF S-180 [4]): 100 mg/kg
CO[C@@]12[C@H](COC(N)=O)C3=C(C(=O)C4=C(NCCSC4)C3=O)N1C[C@@H]1N[C@@H]12	1300 nM	
CO[C@@]12[C@H](COC(N)=O)C3=C(C(=O)C(CSC4=NCCS4)=C(N)C3=O)N1C[C@@H]1N[C@@H]12	820 nM	ED50 (Mus musculus [1]): 5.9 mg/kg; ILS at 3.1 mg/kg (Mus musculus [8]): 62%; ILS at 3.1 mg/kg (Mus musculus [9]): 64%; OD (CCRF S-180 [4]): 6.3 mg/kg
COCC1=C(N)C(=O)C2=C(C1=O)N1CC3C(N3C)[C@]1(OC)[C@@H]2COC(N)=O (some centres undefined)	> 100000 nM	
CO[C@@]12[C@H](COC(N)=O)C3=C(C(=O)C(C[S+]([O-])C(C)C)=C(N)C3=O)N1C[C@@H]1N[C@@H]12 (some centres undefined)	> 10000 nM	
CO[C@@]12[C@H](COC(N)=O)C3=C(C(=O)C(CSc4ccc(O)cc4)=C(N)C3=O)N1C[C@@H]1N[C@@H]12	116000 nM	
CCCCCCCCCCCCSCC1=C(N)C(=O)C2=C(C1=O)N1C[C@@H]3N[C@@H]3[C@]1(OC)[C@@H]2COC(N)=O	5500 nM	
CO[C@@]12[C@H](COC(N)=O)C3=C(C(=O)C(CS(=O)(=O)C(C)C)=C(N)C3=O)N1C[C@@H]1N[C@@H]12	> 10000 nM	
CO[C@@]12[C@H](COC(N)=O)C3=C(C(=O)C(CSc4ccccc4Br)=C(N)C3=O)N1C[C@@H]1N[C@@H]12	48000 nM	
CO[C@@]12[C@H](COC(N)=O)C3=C(C(=O)C(CSc4ncc[nH]4)=C(N)C3=O)N1C[C@@H]1N[C@@H]12	92000 nM	
CO[C@@]12[C@H](COC(N)=O)C3=C(C(=O)C(CSc4nnnn4C)=C(N)C3=O)N1C[C@@H]1N[C@@H]12	120 nM	
COCC1=C(OC)C(=O)C2=C(C1=O)N1CC3NC3[C@]1(OC)[C@@H]2COC(N)=O (some centres undefined)	120 nM	
CO[C@@]12[C@H](COC(N)=O)C3=C(C(=O)C(CSc4nccn4C)=C(N)C3=O)N1C[C@@H]1N[C@@H]12	760 nM	
CCSCC1=C(N)C(=O)C2=C(C1=O)N1C[C@@H]3N[C@@H]3[C@]1(OC)[C@@H]2COC(N)=O	2200 nM	

SMILES	IC50 (HeLa)	other results
CO[C@@]12[C@H](COC(N)=O)C3=C(C(=O)C(CSC4OC(CO)C(O)C(O)C4O)=C(N)C3=O)N1C[C@@H]1N[C@@H]12 (some centres undefined)	82000 nM	
COc1ccccc1SCC1=C(N)C(=O)C2=C(C1=O)N1C[C@@H]3N[C@@H]3[C@]1(OC)[C@@H]2COC(N)=O	2300 nM	
COC(=O)CCSCC1=C(N)C(=O)C2=C(C1=O)N1C[C@@H]3N[C@@H]3[C@]1(OC)[C@@H]2COC(N)=O	970 nM	T/C (CCRF S-180 [11]): 0.63 min; ILS at 3.1 mg/kg (Mus musculus [8]): 69%; OD (CCRF S-180 [4]): 3.1 mg/kg
CO[C@@]12[C@H](COC(N)=O)C3=C(C(=O)C(CSc4nc5ccccc5s4)=C(N)C3=O)N1C[C@@H]1N[C@@H]12	700 nM	ED50 (Mus musculus [1]): 36 mg/kg; ILS at 50 mg/kg (Mus musculus [12]): 57%; ILS at 13 mg/kg (Mus musculus [6]): 40%; OD (CCRF S-180 [4]): 50 mg/kg
CO[C@@]12[C@H](COC(N)=O)C3=C(C(=O)C(CSc4cccs4)=C(N)C3=O)N1C[C@@H]1N[C@@H]12	4900 nM	ED50 (Mus musculus [1]): 29 mg/kg; ILS at 46 mg/kg (Mus musculus [5]): > 56%; OD (CCRF S-180 [4]): 46 mg/kg
COc1ccc(SCC2=C(N)C(=O)C3=C(C2=O)N2C[C@@H]4N[C@@H]4[C@]2(OC)[C@@H]3COC(N)=O)cc1	14000 nM	
COCC1=C(N)C(=O)C2=C(C1=O)N1CC3NC3[C@]1(OC)[C@@H]2COC(N)=O (some centres undefined)	2600 nM	
CO[C@@]12[C@H](COC(N)=O)C3=C(C(=O)C(CSc4ncccn4)=C(N)C3=O)N1C[C@@H]1N[C@@H]12	950 nM	ED50 (Mus musculus [1]): 8.9 mg/kg; ILS at 1.6 mg/kg (Mus musculus [10]): > 92%; ILS at 0.78 mg/kg (Mus musculus [13]): 58%; OD (CCRF S-180 [4]): 13 mg/kg
CCCCOCC1=C(N)C(=O)C2=C(C1=O)N1C[C@@H]3N[C@@H]3[C@]1(OC)[C@@H]2COC(N)=O	19000 nM	
CCCOCC1=C(N)C(=O)C2=C(C1=O)N1C[C@@H]3N[C@@H]3[C@]1(OC)[C@@H]2COC(N)=O	5300 nM	
CO[C@@]12[C@H](COC(N)=O)C3=C(C(=O)C(CSc4nnc(C)s4)=C(N)C3=O)N1C[C@@H]1N[C@@H]12	1100 nM	
CO[C@@]12[C@H](COC(N)=O)C3=C(C(=O)C(CSCc4ccccc4)=C(N)C3=O)N1C[C@@H]1N[C@@H]12	2200 nM	
C=CCOCC1=C(N)C(=O)C2=C(C1=O)N1C[C@@H]3N[C@@H]3[C@]1(OC)[C@@H]2COC(N)=O	5500 nM	
CO[C@@]12[C@H](COC(N)=O)C3=C(C(=O)C(CSc4ccccc4Cl)=C(N)C3=O)N1C[C@@H]1N[C@@H]12	7300 nM	
COCC1=C(N)C(=O)C2=C(C1=O)N1C[C@H]3[C@H](N3C)[C@]1(O)[C@H]2COC(N)=O (some centres undefined)	> 82000 nM	
CO[C@@]12[C@H](COC(N)=O)C3=C(C(=O)C(CSc4nc(C)cc(C)n4)=C(N)C3=O)N1C[C@@H]1N[C@@H]12	1100 nM	ILS at 3.1 mg/kg (Mus musculus [8]): 50%; OD (CCRF S-180 [4]): 6.3 mg/kg
CO[C@@]12[C@H](COC(N)=O)C3=C(C(=O)C(COCc4ccccc4)=C(N)C3=O)N1C[C@@H]1N[C@@H]12	5500 nM	
CO[C@@]12[C@H](COC(N)=O)C3=C(C(=O)C(CSc4nc[nH]n4)=C(N)C3=O)N1C[C@@H]1N[C@@H]12	6800 nM	
CO[C@@]12[C@H](COC(N)=O)C3=C(C(=O)C(CSc4ccccc4)=C(N)C3=O)N1C[C@@H]1N[C@@H]12	1000 nM	ED50 (Mus musculus [1]): 6.1 mg/kg; ILS at 50 mg/kg (Mus musculus [3]): 45%; OD (CCRF S-180 [4]): 22 mg/kg
CO[C@@]12[C@H](COC(N)=O)C3=C(C(=O)C(CSc4nnnn4-c4ccccc4)=C(N)C3=O)N1C[C@@H]1N[C@@H]12	270 nM	
CO[C@@]12[C@H](COC(N)=O)C3=C(C(=O)C(CSc4ccccn4)=C(N)C3=O)N1C[C@@H]1N[C@@H]12	1800 nM	
CO[C@@]12[C@H](COC(N)=O)C3=C(C(=O)C(CSc4ccc([N+](=O)[O-])cc4)=C(N)C3=O)N1C[C@@H]1N[C@@H]12	780 nM	
CO[C@@]12[C@H](COC(N)=O)C3=C(C(=O)C(CSc4ccc(Cl)cc4)=C(N)C3=O)N1C[C@@H]1N[C@@H]12	53000 nM	
COC1=C(C)C(=O)C2=C(C1=O)[C@@H](COC(N)=O)[C@@]1(OC)[C@H]3N[C@H]3CN21 [MITOMYCIN A]	2.4 nM	
